Screens (PubChem BioAssay)
Hits are enriched below; roughly 2.2% of the tested compounds scored in any of these assays.
rRNA inh HTS: selective bacterial rRNA inhibition in E. coli; E. coli WT GFP vs humanized-ribosome RFP mutants, fluorescence, 24 h; hits give low values; DMSO median 0, no signal -100; GFP signal change (wild-type ribosome), % (no concentration beside the values); 350,000 compounds, 1.6% hits; AID 720706;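 active means significant combined selectivity score with lowered wild-type GFP, culture density cut under 30%, mutant RFP and density less affected; inactive means any of these conditions unmet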
Env fusion inh: HIV envelope-mediated fusion inhibition. inhibition, % at 12.3 µM. AID 651610. HeLa-JRFL Env/CEM21 cell fusion, luciferase. 360,000 compounds, 1.1% hits;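 active means mean replicate inhibition score of at least 50 and every replicate individually at or above 50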;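 further: 0% = plate neutral controls and 100% = maraviroc near 300 nM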
ERp5 inh: blocks human ERp5 reductase activity on insulin; Q15084; ERp5 insulin aggregation, absorbance 650 nm, 90 min; inhibition, % at 9.99 µM; 350,000 compounds, 0.05% hits; AID 651711;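 active means mean replicate inhibition above about 25%, with every replicate also reaching it, limit read from the data, passing the limit was not always enough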
Target sequence (Q15084 whole entry, looked up): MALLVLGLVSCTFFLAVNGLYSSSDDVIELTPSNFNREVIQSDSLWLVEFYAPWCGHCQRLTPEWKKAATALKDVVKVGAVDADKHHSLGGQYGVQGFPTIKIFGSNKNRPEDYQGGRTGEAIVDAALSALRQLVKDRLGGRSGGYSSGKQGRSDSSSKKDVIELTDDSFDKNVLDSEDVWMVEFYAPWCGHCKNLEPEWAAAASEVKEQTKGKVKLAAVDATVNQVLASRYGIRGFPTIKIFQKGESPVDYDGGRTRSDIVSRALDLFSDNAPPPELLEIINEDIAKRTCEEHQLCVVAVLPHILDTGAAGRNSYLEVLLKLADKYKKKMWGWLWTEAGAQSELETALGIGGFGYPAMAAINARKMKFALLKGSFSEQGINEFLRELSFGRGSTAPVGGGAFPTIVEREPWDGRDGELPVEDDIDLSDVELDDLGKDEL
PDI inh: blocks human protein disulfide isomerase activity; AID 588391; 350,000 compounds, 0.052% hits; P07237; inhibition, % at 10 µM; PDI insulin aggregation turbidity, A650, 90 min;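 active means mean inhibition across replicates of 30% or more, whatever share of single replicates reach that level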
PvdQ acylase: blocks Pseudomonas aeruginosa PvdQ acylase activity; inhibition, % at 10 µM; purified PvdQ acylase, fluorescence plate reader; 340,000 compounds, 0.063% hits; AID 488965; in the data active means inhibition above about 30%, passing the limit was not always enough;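 further: 0% = vehicle neutral wells and 100% = reference inhibitor wells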
FN deposit inh: fibronectin deposition inhibition; AH1F fibroblasts, Alexa488-fibronectin deposition fluorescence, overnight; inhibition, % at 12.6 µM; 350,000 compounds, 0.086% hits; AID 743247;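 active means mean inhibition across replicates of 30% or more, regardless of how many single replicates reach that level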;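 further: positive control wells lacked labelled fibronectin entirely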
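Measured by – fluorescence 485/525 nm · System – AH1F fibroblast monolayer, labelled fibronectin deposition · Amount – 10000 cells per well · Buffer or medium – serum-reduced DMEM (2% serum) · Doses – single dose, pinned · Also added – fluorescent fibronectin at 24 nM final · Schedule – 1 h cell attachment, overnight exposure to compound and label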
Active calls of the source: *; ? = inconclusive; . = not tested or not shown; ! = a repeat was not active; [ ] = another dose, or the depositor's remark.

SMILES	rRNA inh HTS	Env fusion inh	ERp5 inh	PDI inh	PvdQ acylase	FN deposit inh
Cc1cccc(C)c1NC(=O)C(c1ccccc1)n1c(=O)c(-c2cc3ccccc3[nH]2)nc2ccccc21 (stereo unspecified)	11.6	-7.0	4.8	.	.	4.9
CO[C@@H]1CN(C)C(=O)c2cc(NS(=O)(=O)c3cn(C)cn3)ccc2OC[C@H](C)N(CCC(F)(F)F)C[C@H]1C	-2.1	-18.0[16.7 µM]	.	.	.	.
COc1ccc(NC(=O)N(C)C[C@@H]2OCc3cn(nn3)CCCC(=O)N([C@@H](C)CO)C[C@@H]2C)cc1	1.6	.	.	.	.	-6.5
C[C@@H]1CN([C@H](C)CO)C(=O)Cc2cc(NC(=O)CCC(F)(F)F)ccc2O[C@@H]1CN(C)Cc1ccc(C(=O)Nc2ccccc2N)cc1	-2.4	-81.6[16.7 µM]	10.5	.	.	15.5
O=C(CCCNS(=O)(=O)c1cccs1)N1CCN(c2cccc(Cl)c2)CC1	.	70.8*	.	-2.4	-1.6	.
CSc1ccccc1NC(=O)CN(C)CC(=O)c1c(C)[nH]c2ccccc12	-20.9*	-2.2	3.3	-0.2	-10.6	11.6
CC[C@]12C(=O)N(C)C[C@H]([C@@H]3C(=O)N(Cc4ccccc4)C(=O)[C@@H]31)N2C(=O)c1ccc(C(C)(C)C)cc1	-14.6	57.5*	4.4	-2.7	-0.3	-2.1
CN1[C@@H]2CN(S(C)(=O)=O)C[C@H]1C2c1ccc(-c2ccc(F)cc2)cc1 (stereo partly specified)	-4.2	.	.	.	.	-7.6
CO[C@@H]1CN(C)C(=O)c2ccc(NS(C)(=O)=O)cc2OC[C@@H](C)N(Cc2ccccc2)C[C@H]1C	0.9	.	.	.	.	.
CO[C@@H]1CN(C)C(=O)c2cc(NC(=O)c3cccc(F)c3)ccc2OC[C@H](C)N(C(C)=O)C[C@@H]1C	-5.9	.	.	.	.	4.6
COC(=O)c1ccc(OC(=O)c2ccco2)cc1	.	-11.1	.	0.1	80.7*	-6.5
O=C(N/N=C/c1c[nH]c2ccc(Br)cc12)C1CC1	-33.5*	-2.0	4.7	7.2	13.6	-0.7
Cc1noc(C)c1NC(=O)Nc1cccc2c1O[C@H](CN(C)CC1CCCCC1)[C@@H](C)CN([C@@H](C)CO)C2=O	-4.0	-10.3[16.7 µM]	4.4	.	.	.
Cc1ccc(S(=O)(=O)N(C)C[C@H]2OCCCC[C@H](C)Oc3ccc(NS(=O)(=O)c4c(C)noc4C)cc3C(=O)N([C@@H](C)CO)C[C@@H]2C)cc1	-2.2	11.3[16.7 µM]	5.3	.	.	0.9
NS(=O)(=O)c1ccc2c(c1)C(=NO)c1cc(S(N)(=O)=O)ccc1-2	-9.6	2.2	1.8	1.8	-19.6	-2.7
C=CC(=O)Nc1cccc(Oc2ccnc3[nH]ccc23)c1	.	.	.	0.2	0.5	.
Cc1ccc(NC(=O)C2CCC(CNc3c(N4CCC(C)CC4)c(=O)c3=O)CC2)cc1F (stereo unspecified)	10.9	58.5*	5.1	-0.6	-14.8	-5.5
Cc1ccc(-c2ccc3c(c2)O[C@@H](CN(C)C(=O)C2CCCCC2)[C@H](C)CN([C@H](C)CO)S3(=O)=O)cc1	-1.1	59.7*[16.7 µM]	.	.	.	-23.5
c1ccc(CSc2nnc(-c3ccco3)o2)cc1	5.8	-16.2	2.6	4.0	-2.3	0.5
O=C(/C=C/c1ccc(S(=O)(=O)NCc2ccco2)cc1)NCc1ccccc1Cl	-26.8*	3.0	0.2	12.1	4.0	3.4
CCCNC(=O)C[C@@H]1CC[C@H]2[C@@H](COC[C@@H](O)CN2Cc2cccc(F)c2)O1	1.1	.	2.6	.	.	0.7
O=C(C=Cc1ccccc1)c1cccs1	-22.2*	.	-4.9	-10.1	-9.5	3.9
COc1cc2c(c(OCC(=O)NC(C)C)c1)C(=O)O[C@@H](C)CCCC(=O)CCCCC2	-0.9	87.5*	-0.4	-2.0	0.4	-2.5
O=C1CCCc2[nH]c3cccc(/C(=C/c4ccccc4)c4ccccc4)c3c21	0.6	69.8*	4.1	1.3	12.8	3.5
C[C@H](CO)N1C[C@H](C)[C@H](CN(C)Cc2ccc(C(F)(F)F)cc2)Oc2ccc(NC(=O)Nc3cccc4ccccc34)cc2CC1=O	9.0	8.0[16.7 µM]	64.3*	.	.	.
SMILES	rRNA inh HTS	Env fusion inh	ERp5 inh	PDI inh	PvdQ acylase	FN deposit inh
N/C(=N\OC(=O)Cc1ccccc1)c1cccc(Br)c1	6.8	-23.6	0.2	-2.9	-6.6	9.9
Cc1cccc(NC(=O)CN(C)S(=O)(=O)c2cccc3cccnc23)c1	-7.3	-6.3	2.9	2.8	-3.2	2.8
COc1ccc(CC2C(=O)NC(C)C(=O)N(C)C3Cc4ccc(cc4)Oc4cc(ccc4O)CC(C(=O)NC(C)C(=O)NC(C)C(=O)N2C)N(C)C3=O)cc1 (stereo unspecified)	11.5	77.1*	-6.8	0.7	-16.4	22.4
COc1ccc2cc(CN(CC3CCCO3)S(=O)(=O)c3ccccc3)c(=O)[nH]c2c1 (stereo unspecified)	.	.	.	0.1	4.0	.
O=C(O)COc1ccc(/C=N/n2c(COc3ccccc3)nc3ccccc3c2=O)cc1	-9.2	2.9	-7.5	0.0	-2.0	-0.7
CN1CCN(C2=C(Cl)C(=O)c3ccccc3C2=O)CC1	-5.1	5.8	-0.5	40.8*	-11.0	-0.9
CN(CCO)S(=O)(=O)c1ccc2c(c1)C(=NO)c1cc(S(=O)(=O)N(C)CCO)ccc1-2	-27.1*	11.7	?	2.7	-21.7	1.8
Cc1cc(C(=O)Nc2ccc3c(c2)C(=O)N(C)[C@H]2CC[C@H](CC(=O)Nc4ccc(Cl)cc4)O[C@@H]2CO3)no1	-0.8	.	.	.	.	12.3
N#Cc1ccc(S(=O)(=O)N2CCCN(c3nc4ccc(Cl)cc4s3)CC2)cc1	20.2	55.2*	-0.9	2.3	-17.1	-15.8
C[C@H]1CC(=O)NCC/C=C\C[C@H](c2ccc3c(c2)OCO3)NC1=O	0.1	.	.	.	.	-0.9
CCO[C@H]1OC(C(=O)N2CCN(Cc3ccc4c(c3)OCO4)CC2)=C[C@@H](c2ccc3c(c2)OCO3)[C@@H]1CCCO	-22.5*	2.2[16.7 µM]	0.0	-1.1	-8.0	-13.3
O=C(O)c1c(-n2cccc2)sc2c1CCCC2	-44.0*	13.1	1.3	0.1	-1.1	-7.3
COc1ccc(S(=O)(=O)N(C)C[C@@H]2OCCCC[C@H](C)Oc3ccc(NS(=O)(=O)c4ccc(C)cc4)cc3C(=O)N([C@H](C)CO)C[C@@H]2C)cc1	1.1	-31.3[16.7 µM]	1.7	.	.	.
C[C@@H]1CCCCO[C@@H](CN(C)S(=O)(=O)c2cccs2)[C@H](C)CN([C@H](C)CO)C(=O)c2cc(NC(=O)CCC(F)(F)F)ccc2O1	-4.2	-25.2[16.7 µM]	8.1	.	.	.
O=C(NCCSCc1ccccc1)c1ccc(C2SCC(=O)N2Cc2ccccc2)cc1 (stereo unspecified)	.	63.7*	.	-3.1	-6.6	-7.0
O=C(Oc1ccc(-c2ccccc2)cc1)c1ccco1	11.9	?	7.0	-0.9	-8.6	-7.8
CCOC(=O)c1cnc2ccc(C(=O)OC)cc2c1NCCCN1CCOCC1	-20.9	-7.3	3.4	-2.9	12.0	2.9
COc1ccc(-c2nc3ccncc3[nH]2)cc1OC	.	-188.8	.	4.2	-3.0	30.1*
